High-throughput results (PubChem)
The list is not random: actives were taken first. Their share in the collection is about 2.6%.
SENP7 block = blocks the human protease SENP7 | 1.5% of 330,000 active | recombinant SENP7, Z-RLRGG-aminoluciferin luminescence, 40 min | Q9BQF6 | AID 434973 | inhibition, % at 5 µM;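 active = inhibition above about 50% at the single test dose, limit read from the data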
SENP6 block = SENP6 protease inhibition; Recombinant SENP6 catalytic domain, aminoluciferin luminescence; inhibition, % at 10 µM; 1.8% of 330,000 active; AID 2599;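 active = inhibition above about 50% at the single tested dose, limit read from the data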
SENP8 block-1 = SENP8 protease inhibition; Q96LD8; purified SENP8, Z-RLRGG-aminoluciferin cleavage, luminescence; inhibition, % at 10 µM; 1.2% of 330,000 active; AID 2540; in the data active = inhibition above about 50%
SENP1 FRET inh = SENP1 (human) catalytic domain inhibition; 0.21% of 360,000 active; recombinant SENP1 catalytic domain, CyPet-SUMO1-YPet FRET cleavage; Q9P0U3; inhibition, % at 10 µM;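 active = inhibition at least 30% at 10 µM, raw YFP signal under a set limit, fluorescence ratio 0.5 to 1.5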
Target sequence (Q9P0U3 419-644 limits assumed): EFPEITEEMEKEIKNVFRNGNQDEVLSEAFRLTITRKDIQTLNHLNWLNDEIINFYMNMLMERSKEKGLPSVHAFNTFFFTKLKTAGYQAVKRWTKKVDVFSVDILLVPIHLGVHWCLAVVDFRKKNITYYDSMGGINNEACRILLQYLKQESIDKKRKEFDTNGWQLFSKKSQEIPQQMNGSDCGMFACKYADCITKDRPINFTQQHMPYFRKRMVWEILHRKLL
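system = hSENP1 catalytic domain, recombinant | reagent = SFCypet-SUMO1-SFYpet substrate at 25 nM | doses = one dose per compound, 10 µM, 0.5% DMSO | incubation = enzyme reaction for 50 min at room temperature, dark | measured by = FRET, CFP and YFP emission | controls = no-enzyme low, enzyme-DMSO high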
SENP8 block-2 = blocks human SENP8 cleavage of Nedd8 substrate; Q96LD8; recombinant SENP8, Nedd8 substrate fluorescence; inhibition, % at 20 µM; 0.64% of 360,000 active; AID 602440; in the data active = inhibition mostly above about 40%, no sharp cut-off; inactive = mostly below about 27%
Platelet DG rel = platelet dense granule release activity. human platelet-rich plasma, SFLLRN dense granule ATP release, luminescence. 0.22% of 300,000 active. inhibition, %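 (compounds screened at 7.5 µM in platelet-rich plasma)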;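 active = mean replicate score, as percent of positive control, at or above 50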
SENP8 confirm = human SENP8 inhibition, confirmed; Recombinant SENP8, Z-RLRGG-aminoluciferin luminescence, 60 min; 40% of 6,200 active; AID 488912; shares compounds with SENP7 block; inhibition, % at 12.5 µM;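 active = mean inhibition across replicates above about 50%, limit read from the data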
SENP6 confirm = confirmation of human SENP6 protease inhibitors; 58% of 6,200 active; inhibition, % at 12.5 µM; AID 488915; recombinant SENP6, Z-RLRGG-aminoluciferin luminescence; shares compounds with SENP7 block
SENP7 conf = human SENP7 inhibition, confirmed. recombinant SENP7, Z-RLRGG-aminoluciferin luminescence, 40 min. shares compounds with SENP7 block. inhibition, % at 12.5 µM. AID 488917. 69% of 6,200 active
Casp3 SENP sel = caspase-3 inhibition (SENP selectivity assay) | inhibition, % at 12.5 µM | purified caspase-3, Z-DEVD-aminoluciferin luminescence, 60 min | shares compounds with SENP7 block | 60% of 6,200 active;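 active = mean inhibition above about 50%, limit read from the data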
Target sequence (P42574 28-227 limits assumed): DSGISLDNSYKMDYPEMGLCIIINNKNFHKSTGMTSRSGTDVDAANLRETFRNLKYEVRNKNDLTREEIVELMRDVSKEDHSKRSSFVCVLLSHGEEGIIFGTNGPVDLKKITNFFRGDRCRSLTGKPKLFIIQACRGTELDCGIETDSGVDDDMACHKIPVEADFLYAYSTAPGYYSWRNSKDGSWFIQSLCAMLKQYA
SENP luc ctr = luminescence interference (SENP counter-screen) | inhibition, % at 12.5 µM | Pre-incubated SENP8/Z-RLRGG-aminoluciferin, luciferase luminescence interference | AID 488919 | shares compounds with SENP7 block | 39% of 6,200 active;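 active = mean inhibition above about 50% when retested at one dose, limit read from the data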
Of the large screens only hits and unclear results are named; the others gave an inactive call (follow-up assays come after a bar, where shown).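 Rule for the calls, unless noted: active = mean inhibition above about 50% in the one-dose retest (limit read from the data); inactive = the rest.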

COc1ccc(OC)c(/C=C/C(=O)OCC(=O)NC2CCCCCCC2)c1	none (no result: Platelet DG rel)
COc1ccc(-c2cc(-c3cc(F)ccc3O)[nH]n2)cc1OC	SENP7 block 83, SENP6 block 72, SENP8 block-1 69 | SENP8 confirm 86 | SENP6 confirm 84 | SENP7 conf 95 | Casp3 SENP sel inactive | SENP luc ctr 83
NS(=O)(=O)c1ccc(CNC(=O)C(c2ccccc2)c2ccccc2)cc1	none
O=C(c1cccs1)N1CCc2ccccc21	SENP7 block 61, SENP6 block 60 | SENP8 confirm inactive | SENP6 confirm inactive | SENP7 conf 80 | Casp3 SENP sel 76 | SENP luc ctr 59
Nc1ccc2c(c1)C(=O)c1ccccc1-2	none
CCOC(=O)C1CCCN(S(=O)(=O)Cc2ccc(Cl)cc2)C1 (stereo not drawn)	none
O=C(NC1(O)C(=O)c2ccccc2C1=O)c1c(Cl)cccc1Cl	SENP7 block 60.3, SENP6 block 64.6, SENP8 block-1 63.7, SENP8 block-2 97.3 | SENP8 confirm 67.1 | SENP6 confirm 85.9 | SENP7 conf 75.1 | Casp3 SENP sel inactive | SENP luc ctr inactive
CCOC(=O)Nc1ccc2c(c1)N(C(=O)CN(CC)CC)c1ccccc1CC2	none
O=C(NC1(O)C(=O)c2ccccc2C1=O)c1ccccc1	SENP7 block 62.7, SENP6 block 70.2, SENP8 block-1 65.1, SENP8 block-2 99.1 | SENP8 confirm 75.4 | SENP6 confirm 88.6 | SENP7 conf 81.2 | Casp3 SENP sel inactive | SENP luc ctr inactive
CC(=O)c1cccc(NC(=O)c2ccc(C)c(S(=O)(=O)N3CCOCC3)c2)c1	none
Oc1ccc(-c2csc(Nc3ccccn3)n2)cc1	SENP7 block 62.2, SENP6 block 84.9, SENP8 block-1 81.6 | SENP8 confirm 91.2 | SENP6 confirm 87.2 | SENP7 conf 94.9 | Casp3 SENP sel 54.3 | SENP luc ctr 87.8
Cc1ccc(S(=O)(=O)N2CCOCC2)cc1C(=O)NC1CCCC1	none
Nc1nc(-c2ccc3ccccc3c2)cs1	SENP7 block 74, SENP8 block-1 69 | SENP8 confirm inactive | SENP6 confirm 83 | SENP7 conf 97 | Casp3 SENP sel 64 | SENP luc ctr 84
Cc1ccc(C)c(N2CCN(C(=O)CN3C(=S)NC(C)(C)CC3C)CC2)c1 (stereo not drawn)	none
Cc1cccc(NC(=O)CNC(=O)c2ccc3c(c2)OCO3)n1	none
COC(=O)N1CCCCC1c1cc(C(=O)N2CCOCC2)no1 (stereo not drawn)	none (no result: SENP7 block, SENP6 block, SENP8 block-1, Platelet DG rel)
CN(C)c1cccc2c(S(=O)(=O)N3CCCC3)cccc12	none
CC1CN(C(=O)c2cc(-c3ccc(Cl)s3)nc3ccccc23)CC(C)O1 (stereo not drawn)	none
COc1ccccc1Nc1nnc(SCC2CCCCO2)s1 (stereo not drawn)	SENP7 block 90, SENP6 block 91, SENP8 block-1 88 | SENP8 confirm 91 | SENP6 confirm 91 | SENP7 conf 100 | Casp3 SENP sel 94 | SENP luc ctr 91
NC(=O)c1ccccc1NC(=O)c1ccc2c(c1)OCO2	SENP7 block 70, SENP6 block 70, SENP8 block-1 57 | SENP8 confirm inactive | SENP6 confirm 52 | SENP7 conf 88 | Casp3 SENP sel 81 | SENP luc ctr inactive
CN(C)c1ccc(-c2nnc(-c3ccccc3F)o2)cc1	SENP7 block 85, SENP6 block 87, SENP8 block-1 77 | SENP8 confirm inactive | SENP6 confirm 67 | SENP7 conf 74 | Casp3 SENP sel 79 | SENP luc ctr inactive
CN(Cc1ccccc1)C(=O)COC(=O)c1cc2ccccc2oc1=O	none (no result: Platelet DG rel)
CCCC[C@@H]1C=C(C(=O)O)[C@H](c2ccc(C#N)cc2)N1S(=O)(=O)c1ccc(C)cc1	none (no result: Platelet DG rel)
